The subject of data set [1] is Leishmania amazonensis. Briefly: Antileishmanial activity against intracellular Leishmania amazonensis. The data set is classed as functional, organism-based.
For data set [2], the system named is L6. Description: Cytotoxicity against rat L6 cells. The data set is classed as cell-based.
Data set [3] deals with Nucleic Acid. Description: Binding affinity to poly(dA-dT)n DNA assessed as increase in melting temperature at 0.3 mol compound per mole of DNA by spectrophotometry. In kind it is nucleic-acid assay. Put shortly:
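Thermal melting monitored by UV absorbance in 1 cm quartz cuvettes, heated at 0.5 °C/min under thermistor control. CAC 10 buffer: cacodylic acid 10 mM, EDTA 1 mM, NaCl 100 mM, pH 7.0. DNA concentration set from absorbance at 260 nm. Complex at 0.3 mol compound per mol DNA, with DNA alone as control. ΔTm taken from the peak of first-derivative (dA/dT) curves.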

For data set [4], the system named is Leishmania donovani. Description: Antileishmanial activity against intracellular Leishmania donovani. The data set is classed as functional, organism-based.
Data set [5] can be described thus: Selectivity index, ratio of IC50 for rat L6 cells to IC50 for intracellular Leishmania donovani. The data set is classed as toxicity, cell-based.
In data set [6] the test system is Mus musculus. Briefly: Toxicity in uninfected mouse assessed as induction of severe tremors at 30 mg/kg, ip measured 10 mins post dose. Set-up: dose 30 mg/kg, route intraperitoneal. The data set is classed as organism-based. As to conditions: in vivo.
For data set [7], the system named is Mus musculus. Briefly: Toxicity in uninfected mouse assessed as induction of severe tremors at 10 mg/kg, ip measured 40 mins post dose. The data set is classed as organism-based. Set-up: dose 10 mg/kg, route intraperitoneal. To be noted: in vivo.

Bounds are passed on as bounds.

For the compound `N=C(Nc1ccc(Cc2ccc(NC(=N)c3ccccn3)cc2)cc1)c1ccccn1`, the IC50 (usually the concentration at which inhibition is half-maximal) in data set [1] is greater than 10 µM; in data set [2] it was 93.5 µM. Moreover, the ΔTm (as a rule, the change in melting temperature against a reference sample) in data set [3] is 2.1 °C.

Turning to `N=C(Nc1ccccn1)c1ccc(C(=N)Nc2ccccn2)cc1`, the IC50 in data set [1] was 5.1 µM; in data set [2], greater than 202 µM. For the same compound, the ΔTm in data set [3] was determined as 0.5 °C.

For the compound `N=C(Nc1ccc(NC(=N)c2ccccn2)cc1)c1ccccn1`, the IC50 in data set [1] is greater than 10 µM; in data set [2], greater than 212 µM. Besides, the ΔTm in data set [3] came out at 0 °C.

`CC(C)Oc1cc(NC(=N)c2ccccn2)ccc1-c1ccc(NC(=N)c2ccccn2)cc1OC(C)C.Cl.Cl`: the IC50 in data set [1] stood at 0.14 µM; in data set [4], 0.025 µM; in data set [2], 22.9 µM. In addition, in data set [3], the shift in melting temperature (ΔTm) is 0.1 °C. The “Selectivity Index” value in data set [5] is given as 916. Also, the Activity result in data set [6] was “Toxic”.

`Cl.Cl.N=C(Nc1ccc(Oc2ccc(NC(=N)c3ccccn3)cc2)cc1)c1ccccn1`: the IC50 in data set [1] was found to be 0.67 µM; in data set [4] it was 0.028 µM; in data set [2], 5 µM. The ΔTm in data set [3] was determined as 5.2 °C. In data set [5], the “Selectivity Index” value stood at 178. In addition, the Activity entry in data set [6] was “Toxic”.

Take `Cl.Cl.N=C(Nc1ccc(-c2ccc(NC(=N)c3ccccn3)cc2)cc1)c1ccccn1`: the IC50 is 0.76 µM in data set [1], 0.079 µM in data set [4] and 46.9 µM in data set [2]. In data set [3], the ΔTm worked out at 6 °C. Further, the “Selectivity Index” value in data set [5] came to 594. Moreover, the Activity entry in data set [6] and in data set [7] was “Toxic” each time.

On to `N=C(Nc1ccc(NC(=N)c2ncccn2)cc1)c1ncccn1`, for which, in data set [2], the IC50 is greater than 207 µM. The ΔTm in data set [3] was determined as 0 °C.

Take `CC(C)Oc1cc(NC(=N)c2ccccn2)ccc1-c1ccc(-c2ccc(NC(=N)c3ccccn3)cc2OC(C)C)o1`: the 50% inhibitory concentration (IC50) in data set [2] amounted to 3 µM. In data set [3], the ΔTm is 6 °C.

In the case of `N=C(Nc1ccc(COCc2ccc(NC(=N)c3ccccn3)cc2)cc1)c1ccccn1`, the results for the 50% inhibitory concentration (IC50) in data set [1] and in data set [2] were 1.1 µM and 21.6 µM, respectively. In addition, in data set [3], the ΔTm turned out to be 4 °C.

Values taken from ChEMBL document CHEMBL2062466, “Synthesis, DNA binding and antileishmanial activity of low molecular weight bis-arylimidamides” (Eur J Med Chem, 2012).
